Data reported in ChEMBL document CHEMBL5042534, “Fluconazole-COX Inhibitor Hybrids: A Dual-Acting Class of Antifungal Azoles” (2022).
In brackets after ≈: the same amount, converted by molar mass. Activity calls are given as the source filed them. No cut-off for these calls is given here.

Key:
Candida albicans [1] = assay: Antifungal activity against Candida albicans SN152 assessed as reduction in drug tolerance by measuring zone of inhibition at 25 ug incubated for 24 to 48 hrs by disk diffusion assay; assay type: functional, organism-based; details: dose 25.0 µg, time 24-48 hrs
Procedure, shortened: (§1)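 Plated onto casitone agar from 24 h, 30 °C YPAD-agar colonies suspended in PBS. Inoculum OD600 0.02 for C. albicans SN152, 0.025 for C. parapsilosis ATCC 22019 and C. tropicalis 660. Central 6-mm disk holding 25 µg drug. Plates incubated at 30 °C and imaged at 24 h (inhibition zone) and 48 h (tolerant colonies within the zone).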

Candida parapsilosis [2] = assay: Antifungal activity against Candida parapsilosis ATCC 22019 assessed as reduction in drug tolerance by measuring zone of inhibition at 25 ug incubated for 24 to 48 hrs by disk diffusion assay; assay type: functional, organism-based; details: dose 25.0 µg, time 24-48 hrs; procedure, shortened: as §1
Candida tropicalis = assay: Antifungal activity against Candida tropicalis 660 assessed as reduction in drug tolerance by measuring zone of inhibition at 25 ug incubated for 24 to 48 hrs by disk diffusion assay; assay type: functional, organism-based; details: dose 25.0 µg, time 24-48 hrs; procedure, shortened: as §1
Candida albicans [3] = assay: Antifungal activity against Candida albicans SN152 harbouring erg3delta delta/erg11delta delta assessed as […] fungal growth inhibition at 64 ug/mL measured every 40 mins for 48 hrs by double dilution method; assay type: functional, organism-based; details: dose 64.0 µg/ml
Procedure, shortened: (§2)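 erg3ΔΔ/erg11ΔΔ C. albicans taken from 24 h, 30 °C YPAD-agar colonies, brought to 1×10^-3 OD600 in PBS, then diluted 1:100 in YPAD. Serial twofold drug dilutions from 64 to 1 µg/mL in YPAD. OD600 read every 40 min over 48 h at 30 °C against no-drug and medium-blank controls. Triplicate wells, two independent experiments.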

Candida parapsilosis [4] = assay: Antifungal activity against Candida parapsilosis ATCC 22019 assessed as fungal growth inhibition incubated for 24 hrs by CLSI based broth double-dilution assay; assay type: functional; details: Lodderomyces parapsilosis
Procedure, shortened: (§3)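 CLSI M27-A3 broth microdilution with modifications in YPAD. Cells from 24 h, 30 °C YPAD-agar colonies brought to 1×10^-3 OD600 in PBS, then diluted 1:100. Twofold dilutions from 64 to 0.003 µg/mL. After 24 h at 30 °C, MIC80 taken as the lowest concentration giving ≥80% OD600 reduction versus no-drug wells. Triplicate wells, two independent experiments.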

Candida albicans [5] = assay: Antifungal activity against Candida albicans SN152 harbouring erg3delta delta/erg11delta delta assessed as […] fungal growth inhibition measured every 40 mins for 48 hrs by double dilution method; assay type: functional, organism-based; details: dose 1-64 µg/ml; procedure, shortened: as §2
Candida albicans [6] = assay: Antifungal activity against Candida albicans SN152 harbouring erg3delta delta/erg11delta delta assessed as fungal growth inhibition incubated for 24 hrs by CLSI based broth double-dilution assay; assay type: functional; procedure, shortened: as §3
Candida albicans [7] = assay: Antifungal activity against Candida albicans SN152 assessed as fungal growth inhibition incubated for 24 hrs by CLSI based broth double-dilution assay; assay type: functional
Procedure, shortened: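 Broth double-dilution per CLSI M27-A3 (minor modifications); colonies from YPAD agar (24 h, 30 °C) suspended in PBS to 1 × 10^-3 OD600 then diluted 1:100 into YPAD; serial twofold dilutions 64–0.003 μg/mL in YPAD; 24 h at 30 °C; OD600 read; MIC80 = lowest concentration reducing OD600 ≥80% versus no-drug wells; triplicate, two independent experiments.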

Candida albicans [8] = assay: Antifungal activity against Candida albicans SN152 harbouring erg3delta delta/erg11delta delta assessed as […] fungal growth inhibition at 1 to 64 ug/mL measured every 40 mins for 48 hrs by double dilution method; assay type: functional, organism-based; details: dose 1-64 µg/ml; procedure, shortened: as §2

SMILES	Activity (Candida albicans [1])	Activity (Candida parapsilosis [2])	Activity (Candida tropicalis)	Activity (Candida albicans [3])	MIC80 (Candida parapsilosis [4])	Activity (Candida albicans [5])	MIC80 (Candida albicans [6])	MIC80 (Candida albicans [7])	Activity (Candida albicans [8])
C[C@@H](c1ncncc1F)[C@](O)(Cn1cncn1)c1ccc(F)cc1F [VORICONAZOLE]	inactive	inactive	Active	Active	0.015 µg/mL (≈ 0.0429 µM)	–	–	–	–
CC(C)Cc1ccc(C(C)C(=O)O)cc1 (centres undefined)	–	–	–	–	–	Dose-Dependent Effect	–	–	–
CC(C)Cc1ccc([C@H](C)C(=O)NC[C@](O)(Cn2cncn2)c2ccc(F)cc2F)cc1	Active	Active	Active	–	–	Dose-Dependent Effect	64 µg/mL (≈ 145 µM)	3 ng/mL (≈ 0.00678 µM)	–
CC(C(=O)O)c1ccc(-c2ccccc2)c(F)c1 (centres undefined)	–	–	–	–	–	Dose-Dependent Effect	–	–	–
OC(Cn1cncn1)(Cn1cncn1)c1ccc(F)cc1F	inactive	inactive	Active	–	–	–	–	–	inactive
C[C@H](C(=O)NC[C@](O)(Cn1cncn1)c1ccc(F)cc1F)c1ccc(-c2ccccc2)c(F)c1	Active	Active	Active	–	0.5 µg/mL (≈ 1.04 µM)	Dose-Dependent Effect	64 µg/mL (≈ 133 µM)	7 ng/mL (≈ 0.0146 µM)	–
